Source: paper PMC3839847 (Current topics in medicinal chemistry, 2012)

How the values were obtained:
CXCL12 = CXCL12 (Homo sapiens, UniProt P48061); test: 2D 1H-15N HSQC NMR titration, fragment binding to CXCL12; details: for LE: ligand efficiency: free energy of binding divided by number of non-hydrogen atoms (kcal/mol/non-hydrogen atom); for CXCL12 chemical shift perturbations: 2D NMR titration, no meaningful affinity value could be fitted
[1] = tested on: CCL2 (MCP-1), activates the CCR2 receptor; test: chemotaxis assay repeated with CCL2; assay type: cell-based; details: data not shown
[2] = tested on: CXCL12-induced chemotaxis of THP-1 monocytes; test: in vitro chemotaxis assay, THP-1 monocytes with CXCL12; assay type: cell-based; details: read-out: IC50 of chemotaxis to CXCL12, 10 nM CXCL12
Procedure, shortened: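 Chemotaxis in vitro used THP-1 monocytes, which express CXCR4 endogenously, exposed to CXCL12 with or without each tetrazole fragment.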

SMILES	Kd (CXCL12)	LE (CXCL12)	CXCL12 chemical shift perturbations (CXCL12)	further results
O=C(Nc1ccc(-c2nnn[nH]2)cc1)c1ccccc1 [Compound 15, N-(4-(1H-tetrazol-5-yl)phenyl)benzamide]	64 ± 23 µM	0.29	–	–
O=C(Nc1ccccc1)Nc1cccc(-c2nnn[nH]2)c1 [Compound 17, 1-(3-(1H-tetrazol-5-yl)phenyl)-3-phenylurea]	126 ± 23 µM	0.25	–	–
CC(=O)Nc1cccc(-c2nnn[nH]2)c1 [Compound 12, N-(3-(1H-tetrazol-5-yl)phenyl)acetamide]	–	–	small chemical shift perturbations	–
O=C(Nc1ccc(-c2nn[nH]n2)cc1)Nc1cccc2ccccc12 [Compound 25]	–	–	–	specificity for CXCL12- versus CCL2-induced migration [1]: specifically inhibits CXCL12-induced migration; IC50 [2]: 111 ± 24 µM
O=C(Nc1ccccc1-c1nnn[nH]1)c1ccccc1 [Compound 11, N-(2-(1H-Tetrazol-5-yl)phenyl)benzamide]	13 ± 7 µM	0.33	–	–
CC(=O)Nc1ccccc1-c1nnn[nH]1 [Compound 10, N-(2-(1H-Tetrazol-5-yl)phenyl) acetamide]	–	–	small chemical shift perturbations	–
O=C(Nc1ccccc1)Nc1ccccc1-c1nnn[nH]1 [Compound 16, 1-(2-(1H-Tetrazol-5-yl)phenyl)-3-phenylurea]	327 ± 92 µM	0.23	–	–
CC(=O)Nc1ccc(-c2nnn[nH]2)cc1 [Compound 14, N-(4-(1H-tetrazol-5-yl)phenyl)acetamide]	–	–	small chemical shift perturbations	–
O=C(Nc1ccccc1)Nc1ccc(-c2nnn[nH]2)cc1 [Compound 18, 1-(4-(1H-Tetrazol-5-yl)phenyl)-3-phenylurea]	24 ± 28 µM	0.30	–	–
O=C(Nc1cccc(-c2nnn[nH]2)c1)c1ccccc1 [Compound 13, N-(3-(1H-tetrazol-5-yl)phenyl)benzamide]	50 ± 16 µM	0.29	–	–
